The text below walks through data of PubChem BioAssay.

For orientation: inhibition means the relative decrease from the control value, in per cent.

Active and inactive are the calls of the source.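 Rule for the calls, unless noted: active = inhibition at or above 50% at 10 µM; inactive = inhibition below 50%.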

The nature of test [1]: inhibitors of TNFa-induced NFkB p65 translocation, primary screen, imaging, HUVEC, MLSMR starter and 10KST1 sets (AID 438;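 active = inhibition above 20% together with a positive visual image hit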;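 note: compound added about 3h40 before a 20 min TNFalpha stimulation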;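 for inhibition: signal is the nuclear over cytoplasmic p65 intensity ratio per well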). The settings on record: HUVEC TNFa-induced p65 nuclear translocation; cell count: measured here: nuclei count (cytotoxicity indicator), at 2.08 µM; inhibition: at 2 µM, stronger effect = higher value, 0% TNFa-plus-vehicle, 100% no-TNFa wells.
A short description of test [2]: reduction of polyQ htt aggregates in cells – imaging, exon1htt(103Q)mCFP cells, high-content imaging, primary screen (AID 483;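 active = visual image review flags a hit and inhibition of aggregation exceeds 20%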;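 note: compound exposure lasted 3 days before fixation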;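 for nuclei count: percent of the per-plate median nuclei count of sample wells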). The settings on record: exon1htt(103Q)mCFP cell line, aggregate imaging, at 2 µM; inhibition of aggregation: stronger effect = higher value; nuclei count: measured here: cell count, toxicity.
The nature of test [3]: endothelial E-selectin expression blockers – imaging, HUVEC, immunofluorescence, MLSMR starter and 10KST1 sets, primary screen (AID 487;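 active = visually confirmed hit in the image check and inhibition above 20%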;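 for inhibition: signal is fraction of cell area covered by stained E-selectin grains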;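 for nuclei count: 100% = median nuclei count of all wells on the same plate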). The settings on record: HUVEC TNFalpha-induced E-selectin immunofluorescence imaging, at 2 µM; inhibition: stronger effect = higher value; nuclei count: measured here: cell number, toxicity.
The target in test [4] is Voltage-gated potassium channel subunit beta-2 (Rattus norvegicus) (UniProt P62483). Put plainly: inhibitors of rat Kvbeta2 reductase activity – biochemical, NADPH fluorescence, primary screen (AID 622;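 active = fluorescence slope higher than the sample average by over 3 SD, cut at about -0.22 in these data, passing the limit was not always enough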;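 note: slope of raw intensity against log time taken from 70 to 1610 s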). The settings on record: recombinant KvBeta, 4-cyanobenzaldehyde reduction, at 10 µM, stronger effect = higher value.
Test [5] has the same target. Put plainly: enhancers of rat Kvbeta2 NADPH turnover – biochemical, NADPH fluorescence, primary screen (AID 623;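 active = NADPH fluorescence slope more negative than the mean of all samples by about 3 SD, 99.7% confidence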;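 note: fluorescence intensity change per second fitted from 20 to 320 s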). The settings on record: Recombinant KvBeta, NADPH fluorescence decrease slope, 10 min; at 10 µM; stronger effect = lower value.
For test [6], the target named is Muscarinic acetylcholine receptor M4 (Homo sapiens) (UniProt P08173). Put plainly: M4-linked GIRK flux change, two-sided – cell-based, HEK293 M4/GIRK, thallium flux, BTC-AM, M4 allosteric agonist project, primary screen (AID 625;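 active = fluorescence slope after compound addition differing from the mean of all tested samples at 99.7% confidence, mostly higher but some lower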;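 note: thallium influx through GIRK channels coupled to M4 in HEK293 cells with BTC-AM dye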). As to conditions: at 10 µM, actives lie on both sides. A digest of the protocol: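 assay system = HEK293 cells with M4 receptor and GIRK channels | medium = pH 7.3 thallium assay buffer | doses = 10 µM final, single point | timing = cells overnight at 37 °C, BTC-AM loading 1 h, reads 2 min total | signal = BTC-AM fluorescence, 1 Hz kinetic reads | read-out = post-addition slope, 15–24 s, of baseline-normalized fluorescence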

Test [7] can be described thus: blockers of RIG-like receptor reporter activation – cell-based, Sendai virus stimulus, luciferase, 10K MLSCN set, TLR/RLR signaling modifier project, primary screen (AID 602276).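 Note: firefly luciferase from ISG56 promoter only with Renilla not read in this screen; 0% = Sendai virus plus DMSO and 100% = medium plus DMSO without virus.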 The settings on record: HEK293 RL24 IRF3 luciferase reporter, at 10 µM, stronger effect = higher value. In general terms: A reporter such as luciferase makes a cellular process visible.
Test [8] is described as follows: TLR3 IRF3 reporter activation blockers – cell-based, poly I:C stimulus, luciferase, 10K MLSCN set, primary screen (AID 602277;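 active = inhibition of the reporter signal at or above 50%; inactive = inhibition below 50%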). The settings on record: HEK293-TLR3 RL24 IRF3 luciferase reporter, at 10 µM, stronger effect = higher value.

Sequence of Voltage-gated potassium channel subunit beta-2 (Rattus norvegicus) (P62483 whole entry, looked up): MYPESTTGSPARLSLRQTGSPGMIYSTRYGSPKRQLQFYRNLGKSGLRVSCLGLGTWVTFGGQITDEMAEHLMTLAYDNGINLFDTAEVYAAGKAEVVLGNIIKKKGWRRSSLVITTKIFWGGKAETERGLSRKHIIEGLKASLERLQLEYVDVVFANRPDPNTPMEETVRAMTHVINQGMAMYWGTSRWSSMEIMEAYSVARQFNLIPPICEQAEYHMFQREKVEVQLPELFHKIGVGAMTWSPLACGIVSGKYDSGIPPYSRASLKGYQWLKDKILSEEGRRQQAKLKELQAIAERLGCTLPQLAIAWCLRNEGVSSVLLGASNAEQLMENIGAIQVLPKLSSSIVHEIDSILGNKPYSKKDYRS
Sequence of Muscarinic acetylcholine receptor M4 (Homo sapiens) (P08173 whole entry, looked up): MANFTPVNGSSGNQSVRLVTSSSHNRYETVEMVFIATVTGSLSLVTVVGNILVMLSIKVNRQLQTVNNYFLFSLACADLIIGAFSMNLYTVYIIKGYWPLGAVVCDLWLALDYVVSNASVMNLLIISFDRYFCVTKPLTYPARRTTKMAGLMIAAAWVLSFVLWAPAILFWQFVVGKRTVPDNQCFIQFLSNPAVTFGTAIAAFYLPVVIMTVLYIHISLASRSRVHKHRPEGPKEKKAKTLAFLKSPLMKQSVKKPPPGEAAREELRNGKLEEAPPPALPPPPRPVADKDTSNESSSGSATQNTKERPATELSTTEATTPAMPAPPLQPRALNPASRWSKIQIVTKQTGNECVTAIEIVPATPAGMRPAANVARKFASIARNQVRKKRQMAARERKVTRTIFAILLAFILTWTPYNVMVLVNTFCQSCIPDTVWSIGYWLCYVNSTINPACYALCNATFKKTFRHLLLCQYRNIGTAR

`CCOC(=O)c1sc2nc(C)cc(C)c2c1N`: the cell count in test [1] came out at 443. For the same compound, the inhibition in test [1] was 8.7% (inactive); in test [3], -26% (inactive); in test [7], -33.2% (inactive); in test [8], -45.5% (inactive). In addition, in test [2], the inhibition of aggregation was -13.6% (inactive). Besides, the results for the nuclei count in test [2] and in test [3] were 111% and 127%, respectively. Also, the fluorescence slope is -0.105 (inactive) in test [4] and 0.00463 (inactive) in test [6]. Moreover, in test [5], the NADPH fluorescence slope was -1.9e-05 (inactive).
Regarding `O=C(Nc1ccc(CN2CCCCC2)cc1)c1ccc2c(c1)OCO2`, the cell count in test [1] stood at 438. For the same compound, the inhibition in test [1] is -12.8% (inactive); in test [3] it was -0.6% (inactive); in test [7] it was -5.51% (inactive); in test [8] it was -5.01% (inactive). Further, in test [2], the inhibition of aggregation was 15.1% (inactive). In addition, the values for the nuclei count in test [2] and in test [3] were 102% and 73.6%, respectively. Besides, the fluorescence slope was -0.473 (inactive) in test [4] and 0.00547 (inactive) in test [6]. For the same compound, the NADPH fluorescence slope in test [5] is -1.5e-05 (inactive).
With `Cc1ccc(C)c(C(=O)NC2CC(C)(C)NC(C)(C)C2)c1`, the cell count in test [1] turned out to be 690. Moreover, the inhibition in test [1] is 0.8% (inactive); in test [3], -8.2% (inactive); in test [7] it was -2.48% (inactive); in test [8] it was 9.21% (inactive). For the same compound, in test [2], the inhibition of aggregation was 14% (inactive). Besides, the nuclei count in test [2] came to 94%; in test [3], 96%. The fluorescence slope was -0.578 (inactive) in test [4] and 0.00855 (inactive) in test [6]. Further, the NADPH fluorescence slope in test [5] is -5.3e-05 (inactive).
For `O=c1[nH]c2ccc(S(=O)(=O)N3CCN(C4CCCCC4)CC3)cc2[nH]c1=O`, the cell count in test [1] is 264. Moreover, the inhibition in test [1] was -7.8% (inactive); in test [3] it was -52.5% (inactive); in test [7] it was -0.0358% (inactive); in test [8] it was 6.71% (inactive). For the same compound, the inhibition of aggregation in test [2] was -36.5% (inactive). For the same compound, the values for the nuclei count in test [2] and in test [3] were 90.7% and 122%, respectively. Moreover, the fluorescence slope in test [4] is -0.484 (inactive); in test [6], 0.00453 (inactive). For the same compound, the NADPH fluorescence slope in test [5] was -0.000259 (inactive).
Take `O=C(O)CSc1ccc2ccccc2n1`: the cell count in test [1] came out at 418. Also, the inhibition in test [1] is 3.6% (inactive); in test [3], 15.7% (inactive); in test [7], 19% (inactive); in test [8], 23.8% (inactive). Moreover, the inhibition of aggregation in test [2] was 1.4% (inactive). For the same compound, the nuclei count in test [2] was determined as 106%; in test [3] it was 102%. Further, the fluorescence slope was -0.525 (inactive) in test [4] and 0.00444 (inactive) in test [6]. In test [5], the NADPH fluorescence slope is -3.7e-05 (inactive).
`CS(=O)(=O)N(CC(=O)N1CCCCCC1)c1ccccc1`: the cell count in test [1] amounted to 324. Moreover, the inhibition in test [1] was -0.2% (inactive); in test [3], -11.6% (inactive); in test [7], 11.4% (inactive); in test [8] it was 8.59% (inactive). In addition, the inhibition of aggregation in test [2] is 1.9% (inactive). The nuclei count is 82.8% in test [2] and 106% in test [3]. Also, the fluorescence slope in test [4] was -0.452 (inactive); in test [6] it was 0.00505 (inactive). Also, the NADPH fluorescence slope in test [5] was -3.4e-05 (inactive).
Regarding `CCn1c(CSc2ncccn2)nnc1SCC(=O)N1c2ccccc2CC1C` (centres undefined), the cell count in test [1] stood at 644. In addition, the inhibition is 27.9% (active) in test [1], -3.3% (inactive) in test [3], 12.2% (inactive) in test [7] and 0.579% (inactive) in test [8]. Further, the inhibition of aggregation in test [2] was -1.3% (inactive). Besides, the nuclei count in test [2] amounted to 103%; in test [3], 95.8%. Besides, the figures for the fluorescence slope in test [4] and in test [6] were -0.446 (inactive) and 0.00475 (inactive), respectively. Moreover, the NADPH fluorescence slope in test [5] was -7.9e-06 (inactive).
Regarding `C/C(=C\c1cc(C(=O)O)c(C)o1)CO`, the cell count in test [1] amounted to 417. Moreover, the inhibition in test [1] was 5.1% (inactive); in test [3], 39.5% (inactive); in test [7], -6.67% (inactive); in test [8], -4.63% (inactive). For the same compound, the inhibition of aggregation in test [2] is 4.9% (inactive). Further, the nuclei count in test [2] amounted to 94.9%; in test [3], 103%. For the same compound, the fluorescence slope in test [4] was -0.431 (inactive); in test [6], 0.00423 (inactive). In addition, the NADPH fluorescence slope in test [5] is -0.00049 (inactive).
For the compound `CN(C)c1ccc(NC(=O)CSCc2nc3c(nnn3Cc3ccc(F)cc3)c(=O)[nH]2)cc1`, the cell count in test [1] stood at 579. For the same compound, the inhibition in test [1] is 7.1% (inactive); in test [3], -72.4% (inactive); in test [7], 10.7% (inactive); in test [8], 15.6% (inactive). The inhibition of aggregation in test [2] was -8.4% (inactive). Also, the nuclei count in test [2] turned out to be 105%; in test [3], 114%. Moreover, the fluorescence slope is -0.204 (inactive) in test [4] and 0.00529 (inactive) in test [6]. Further, the NADPH fluorescence slope in test [5] was -6.4e-06 (inactive).
Take `Cc1cc(NC(=O)CSc2nc3ccsc3c(=O)n2NC(=O)c2ccccc2)no1`: the cell count in test [1] stood at 317. For the same compound, the inhibition was -1.2% (inactive) in test [1], -234% (inactive) in test [3], -39.7% (inactive) in test [7] and -61.1% (inactive) in test [8]. Moreover, in test [2], the inhibition of aggregation is -4.7% (inactive). For the same compound, the nuclei count worked out at 102% in test [2] and 117% in test [3]. Further, the fluorescence slope in test [4] was -0.449 (inactive); in test [6], 0.00651 (inactive). Also, the NADPH fluorescence slope in test [5] was 9e-05 (inactive).
Regarding `Brc1ccc(C2=Nn3c(nnc3-c3ccncc3)SC2)cc1`, the cell count in test [1] was determined as 369. For the same compound, the inhibition in test [1] was 2.2% (inactive); in test [3], -12.7% (inactive); in test [7], 13.7% (inactive); in test [8], 0.85% (inactive). For the same compound, in test [2], the inhibition of aggregation is -12.9% (inactive). Further, the nuclei count was 123% in test [2] and 117% in test [3]. Also, the fluorescence slope was -0.544 (inactive) in test [4] and 0.00451 (inactive) in test [6]. The NADPH fluorescence slope in test [5] is 3.4e-05 (inactive).
Take `CC(=O)Nc1ccc(NC(=O)c2ccccc2F)cc1`: the cell count in test [1] came out at 345. Also, the inhibition is -4.6% (inactive) in test [1], -14.4% (inactive) in test [3], -10.5% (inactive) in test [7] and -55% (inactive) in test [8]. Further, the inhibition of aggregation in test [2] was 1.3% (inactive). The nuclei count in test [2] amounted to 102%; in test [3], 116%. Moreover, the fluorescence slope in test [4] was -0.556 (inactive); in test [6], 0.00528 (inactive). In test [5], the NADPH fluorescence slope is -1.7e-05 (inactive).
For `Cc1cc(C(=O)N2CCN(C(c3ccccc3)c3ccccc3)CC2)no1`, the cell count in test [1] amounted to 303. The inhibition in test [1] is -17.6% (inactive); in test [3], -17.5% (inactive); in test [7] it was 14.8% (inactive); in test [8], 12.2% (inactive). Moreover, in test [2], the inhibition of aggregation is 32.7% (inactive). In addition, the nuclei count in test [2] amounted to 73.4%; in test [3], 84.1%. For the same compound, the values for the fluorescence slope in test [4] and in test [6] were -0.433 (inactive) and 0.00719 (inactive), respectively. Moreover, in test [5], the NADPH fluorescence slope was -5.3e-05 (inactive).
Take `O=C(c1ccccc1)c1ccc(N2CCOCC2)c(NC(=O)c2ccco2)c1`: the cell count in test [1] stood at 318. For the same compound, the inhibition in test [1] was -13% (inactive); in test [3], -23.2% (inactive); in test [7] it was 14.1% (inactive); in test [8] it was 17.3% (inactive). Besides, the inhibition of aggregation in test [2] was -8.7% (inactive). Besides, the nuclei count in test [2] turned out to be 114%; in test [3], 119%. For the same compound, the fluorescence slope in test [4] was -0.421 (inactive); in test [6], 0.0062 (inactive). Further, the NADPH fluorescence slope in test [5] was 1e-05 (inactive).
